Results taken from ChEMBL document CHEMBL1152695, “Development of 3-substituted-1H-indole derivatives as NR2B/NMDA receptor antagonists” (Bioorg Med Chem, 2009).

What was measured:
Mus musculus [1] = assay: Anticonvulsant activity in ip dosed DBA/2 mouse assessed as inhibition of auditory stimulation-induced clonic seizures administered 30 mins before auditory stimulation; type: functional; conditions: DBA/2, ip
In short: (§1)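 DBA/2 mice (8–12 g, 22–25 days old), either sex, groups of 10. Given ip in 50% DMSO/50% saline at 0.1 mL/10 g, 30 min before testing. After 60 s habituation under a dome, sound (12–16 kHz, 109 dB) applied for 60 s or until tonic extension. Latency and incidence of each seizure phase scored.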

Mus musculus [2] = assay: Anticonvulsant activity in ip dosed DBA/2 mouse assessed as inhibition of auditory stimulation-induced tonic seizures administered 30 mins before auditory stimulation; type: functional; conditions: DBA/2, ip; in short: as §1
[3] = target: Glutamate receptor ionotropic, NMDA 2B (Rattus norvegicus) (UniProt Q00960); assay: Antagonist activity at NMDA NR2B receptor in Wistar rat CA1 pyramidal neurons assessed as inhibition of NMDA-induced inward currents at holding potential of -60 mV by patch-clamp technique; type: functional, cell-based; conditions: Pyramidal neuron
In short: (§2)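 Rat hippocampal slices; whole-cell currents recorded from single CA1 pyramidal neurons held at -60 mV. Inward current evoked by NMDA (50 µM, 5 s) plus glycine (0.5 µM). Compound bath-perfused at 1, 10 or 100 µM for 5 min. Amplitude taken as peak minus baseline, from at least three consecutive responses in control and in compound. Sets compared by unpaired t-test; percent reduction reported as mean ± SEM.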

[4] = target: Glutamate receptor ionotropic, NMDA 2B (Rattus norvegicus) (UniProt Q00960); assay: Antagonist activity at NMDA NR2B receptor in Wistar rat CA1 pyramidal neurons assessed as reduction of NMDA-induced inward currents at 10 uM at holding potential of -60 mV by patch-clamp technique; type: functional, cell-based; parameters: scale not given: the % may be the effect or the level left; conditions: Pyramidal neuron; in short: as §2
[5] = target: Glutamate receptor ionotropic, NMDA 2B (Rattus norvegicus) (UniProt Q00960); assay: Antagonist activity at NMDA NR2B receptor in Wistar rat CA1 pyramidal neurons assessed as reduction of NMDA-induced inward currents at 100 uM at holding potential of -60 mV by patch-clamp technique; type: functional, cell-based; parameters: scale not given: the % may be the effect or the level left; conditions: Pyramidal neuron; in short: as §2
[6] = target: Glutamate receptor ionotropic, NMDA 2B (Rattus norvegicus) (UniProt Q00960); assay: Antagonist activity at NMDA NR2B receptor in Wistar rat CA1 pyramidal neurons assessed as reduction of NMDA-induced inward currents at 1 uM at holding potential of -60 mV by patch-clamp technique; type: functional, cell-based; parameters: scale not given: the % may be the effect or the level left; conditions: Pyramidal neuron; in short: as §2
[7] = target: Glutamate receptor ionotropic, NMDA 2B (Rattus norvegicus, UniProt Q00960); assay: Displacement of [3H]ifenprodil from NMDA NR2B receptor in Wistar rat cerebral cortex membrane; type: tissue-based
[8] = target: Glutamate receptor ionotropic, NMDA 2B (Rattus norvegicus) (UniProt Q00960); assay: Displacement of [3H]ifenprodil from NMDA NR2B receptor in Wistar rat cerebral cortex membrane at 10 uM; type: tissue-based

Glutamate receptor ionotropic, NMDA 2B (Rattus norvegicus), sequence (Q00960 27-1482 limits assumed): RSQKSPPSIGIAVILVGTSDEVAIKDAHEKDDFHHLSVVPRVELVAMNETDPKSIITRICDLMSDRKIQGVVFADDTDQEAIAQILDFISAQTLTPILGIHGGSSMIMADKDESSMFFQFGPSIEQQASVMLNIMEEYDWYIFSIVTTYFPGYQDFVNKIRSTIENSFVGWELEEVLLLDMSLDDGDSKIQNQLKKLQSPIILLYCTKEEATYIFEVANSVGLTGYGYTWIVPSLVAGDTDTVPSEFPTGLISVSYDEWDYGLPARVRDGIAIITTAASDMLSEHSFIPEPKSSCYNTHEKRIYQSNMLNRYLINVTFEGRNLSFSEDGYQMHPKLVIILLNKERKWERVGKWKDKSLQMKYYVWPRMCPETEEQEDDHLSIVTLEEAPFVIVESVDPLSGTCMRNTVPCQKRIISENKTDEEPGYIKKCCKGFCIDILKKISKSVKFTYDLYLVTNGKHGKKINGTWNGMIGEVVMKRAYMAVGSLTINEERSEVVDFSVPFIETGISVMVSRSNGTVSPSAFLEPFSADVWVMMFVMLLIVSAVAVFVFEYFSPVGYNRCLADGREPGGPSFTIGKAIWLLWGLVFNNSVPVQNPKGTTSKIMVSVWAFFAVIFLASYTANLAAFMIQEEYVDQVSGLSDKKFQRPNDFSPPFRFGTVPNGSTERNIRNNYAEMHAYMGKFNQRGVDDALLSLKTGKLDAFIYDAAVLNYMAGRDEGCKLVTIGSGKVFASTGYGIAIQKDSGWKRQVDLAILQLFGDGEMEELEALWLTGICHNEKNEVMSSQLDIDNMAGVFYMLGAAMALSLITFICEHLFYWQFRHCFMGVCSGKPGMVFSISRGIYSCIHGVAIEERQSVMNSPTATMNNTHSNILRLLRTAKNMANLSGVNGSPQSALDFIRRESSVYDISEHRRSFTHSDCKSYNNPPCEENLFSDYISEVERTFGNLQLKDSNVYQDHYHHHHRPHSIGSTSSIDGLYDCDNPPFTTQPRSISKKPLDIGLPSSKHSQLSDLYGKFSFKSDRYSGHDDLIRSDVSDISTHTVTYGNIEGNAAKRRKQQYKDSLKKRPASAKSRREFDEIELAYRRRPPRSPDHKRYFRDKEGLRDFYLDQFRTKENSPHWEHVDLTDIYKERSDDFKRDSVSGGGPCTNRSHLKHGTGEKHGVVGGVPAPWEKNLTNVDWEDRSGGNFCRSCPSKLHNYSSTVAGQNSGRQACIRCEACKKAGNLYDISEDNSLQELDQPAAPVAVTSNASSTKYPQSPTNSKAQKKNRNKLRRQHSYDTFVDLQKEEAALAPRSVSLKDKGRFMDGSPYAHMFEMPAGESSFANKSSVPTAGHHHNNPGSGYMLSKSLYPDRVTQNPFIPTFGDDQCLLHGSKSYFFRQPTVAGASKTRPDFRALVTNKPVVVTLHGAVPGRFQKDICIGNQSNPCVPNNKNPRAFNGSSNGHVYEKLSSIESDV
Glutamate receptor ionotropic, NMDA 2B, sequence (Q00960 whole entry): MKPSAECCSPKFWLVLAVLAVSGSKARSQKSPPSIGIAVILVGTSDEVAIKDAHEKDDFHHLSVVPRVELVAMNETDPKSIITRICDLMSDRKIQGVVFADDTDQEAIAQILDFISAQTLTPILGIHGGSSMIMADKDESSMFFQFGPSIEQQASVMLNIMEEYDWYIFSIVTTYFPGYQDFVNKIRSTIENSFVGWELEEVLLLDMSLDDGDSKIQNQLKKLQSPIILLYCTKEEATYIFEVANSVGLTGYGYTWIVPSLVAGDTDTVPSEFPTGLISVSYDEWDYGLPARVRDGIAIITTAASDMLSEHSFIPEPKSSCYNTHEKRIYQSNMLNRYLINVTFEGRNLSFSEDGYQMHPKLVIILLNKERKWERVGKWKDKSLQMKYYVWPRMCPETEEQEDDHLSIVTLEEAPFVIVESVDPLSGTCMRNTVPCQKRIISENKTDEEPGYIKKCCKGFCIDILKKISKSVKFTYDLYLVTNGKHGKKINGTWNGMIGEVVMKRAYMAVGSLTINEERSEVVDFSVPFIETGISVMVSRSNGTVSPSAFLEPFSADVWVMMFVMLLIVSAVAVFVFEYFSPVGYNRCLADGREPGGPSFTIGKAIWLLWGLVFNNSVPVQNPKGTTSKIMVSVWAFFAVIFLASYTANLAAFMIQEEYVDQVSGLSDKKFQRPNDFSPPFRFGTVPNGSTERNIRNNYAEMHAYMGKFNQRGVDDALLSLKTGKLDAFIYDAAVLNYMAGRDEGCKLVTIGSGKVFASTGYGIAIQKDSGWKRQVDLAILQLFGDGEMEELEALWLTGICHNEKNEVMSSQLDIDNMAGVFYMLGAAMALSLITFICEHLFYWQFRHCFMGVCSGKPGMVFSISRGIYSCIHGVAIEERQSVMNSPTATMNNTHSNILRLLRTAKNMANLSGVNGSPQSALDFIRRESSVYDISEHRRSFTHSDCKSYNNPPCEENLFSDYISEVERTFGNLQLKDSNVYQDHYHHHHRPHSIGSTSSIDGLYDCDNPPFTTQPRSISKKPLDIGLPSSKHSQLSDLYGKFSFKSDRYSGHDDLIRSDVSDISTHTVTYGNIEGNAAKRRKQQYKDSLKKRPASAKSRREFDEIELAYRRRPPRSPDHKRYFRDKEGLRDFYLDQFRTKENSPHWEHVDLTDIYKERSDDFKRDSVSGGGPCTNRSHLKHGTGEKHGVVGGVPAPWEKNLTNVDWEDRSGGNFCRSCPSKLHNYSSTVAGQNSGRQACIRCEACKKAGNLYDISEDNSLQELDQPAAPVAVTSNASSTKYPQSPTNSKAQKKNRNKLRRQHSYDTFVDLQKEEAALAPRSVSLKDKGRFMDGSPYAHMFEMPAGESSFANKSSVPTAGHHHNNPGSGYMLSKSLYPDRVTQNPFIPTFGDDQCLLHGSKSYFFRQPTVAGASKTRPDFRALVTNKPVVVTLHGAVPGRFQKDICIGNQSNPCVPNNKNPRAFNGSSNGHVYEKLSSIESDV

| Structure (SMILES) | ED50 (Mus musculus [1]) | ED50 (Mus musculus [2]) | also measured |
| --- | --- | --- | --- |
| O=C(CN1CCC(Cc2ccccc2)CC1)c1c[nH]c2ccc(O)cc12 | 11.5 µmol/kg | 6.48 µmol/kg | Activity [3]: Dose-dependent effect; Activity [4]: 52%; Activity [5]: 75%; Activity [6]: 23%; IC50 [7]: 25 nM; Ki [7]: 23 nM; Activity [8]: 92% |
| O=C(C(=O)N1CCC(Cc2ccccc2)CC1)c1c[nH]c2ccc(Br)cc12 | > 100 µmol/kg | 47.9 µmol/kg |  |
| O=C(CN1CCN(Cc2ccccc2)CC1)c1c[nH]c2ccccc12 | > 100 µmol/kg | > 100 µmol/kg |  |
| O=C(CCc1c[nH]c2ccccc12)N1CCC(Cc2ccccc2)CC1 | > 100 µmol/kg | 57.6 µmol/kg |  |
| O=C(C(=O)N1CCC(Cc2ccccc2)CC1)c1c[nH]c2ccc(O)cc12 | > 100 µmol/kg | > 100 µmol/kg | IC50 [7]: 2660 nM; Activity [8]: 77% |
| O=C(Cc1c[nH]c2ccccc12)N1CCC(Cc2ccccc2)CC1 | 70.3 µmol/kg | 39.2 µmol/kg |  |
| O=C(CN1CCC(Cc2ccccc2)CC1)c1c[nH]c2ncccc12 | 88.5 µmol/kg | 32.5 µmol/kg |  |
| O=C(Cc1c[nH]c2ccc(O)cc12)N1CCC(Cc2ccccc2)CC1 | 45.6 µmol/kg | 13.9 µmol/kg |  |
| COc1ccc2[nH]cc(C(=O)C(=O)N3CCC(Cc4ccccc4)CC3)c2c1 | > 100 µmol/kg | 78.8 µmol/kg |  |
| C[C@@H](CN1CCC(Cc2ccccc2)CC1)[C@@H](O)c1ccc(O)cc1 | 40 µmol/kg | 10.6 µmol/kg |  |
| O=C(CN1CCC(Cc2ccccc2)CC1)c1c[nH]c2ccc(Br)cc12 | 84.9 µmol/kg | 49.7 µmol/kg |  |
| COc1ccc2[nH]cc(C(=O)CN3CCC(Cc4ccccc4)CC3)c2c1 | 59.9 µmol/kg | 36.5 µmol/kg |  |
| O=C(Cc1c[nH]c2ccc(Br)cc12)N1CCC(Cc2ccccc2)CC1 | 27.3 µmol/kg | 5.42 µmol/kg |  |
| O=C(C(=O)N1CCC(Cc2ccccc2)CC1)c1c[nH]c2ccccc12 | 22.4 µmol/kg | 0.95 µmol/kg | Activity [8]: 36% |
| COc1ccc2[nH]cc(CC(=O)N3CCC(Cc4ccccc4)CC3)c2c1 | 89 µmol/kg | 34.4 µmol/kg |  |
| O=C(CN1CCC(Cc2ccccc2)CC1)c1c[nH]c2ccccc12 | 22.4 µmol/kg | 8.71 µmol/kg | IC50 [7]: 769 nM; Activity [8]: 89% |
